Measured values from ChEMBL document CHEMBL4431310, “Characterization and in vitro activity of a branched peptide boronic acid that interacts with HIV-1 RRE RNA” (Bioorg Med Chem, 2016).
The source made the active and inactive calls. No cut-off for these calls is given here. *1 amine or outer side, *2 acyl side, *3 side chain or, on linkers, in order; H or OH if unused. Where a SMILES comes first, the peptide text is derived from it. Side-chain parts run from the residue outwards. [ ]: non-standard residue; d: D form. The star is where a group is joined. X4 = NCCCC[C@H](NC(=O)[C@@H](N)CCCCNC(=O)c1ccc(B(O)O)cc1)C(=O)N[C@@H](Cc1ccc(B(O)O)cc1)C(=O)*; X1 = N[C@@H](Cc1ccc(B(O)O)cc1)C(=O)N[C@@H](Cc1ccc(O)cc1)C(=O)N[C@@H](Cc1ccc(B(O)O)cc1)C(=O)*; X2 = NCCCC[C@H](NC(=O)[C@@H](N)CCCCN)C(=O)N[C@@H](CCCCNC(=O)c1ccc(B(O)O)cc1)C(=O)*; X3 = NCCCC[C@H](N)C(=O)N[C@@H](CCCCNC(=O)c1ccc(B(O)O)cc1)C(=O)*; Phe(4-B(OH)2) = N[C@@H](Cc1ccc(B(O)O)cc1)C(=O)O; Benzoyl(4-B(OH)2) = O=C(c1ccc(B(O)O)cc1)*; εLys = N[C@@H](CCCCN[*:1])C(=O)[*:2]

Tests used:
[1] = molecular target: Rev responsive element (RRE) RNA; experiment: Binding affinity to HIV-1 RRE 2B RNA measured after 4 hrs by dot blot assay; type: nucleic-acid assay, Human immunodeficiency virus 1
How it was run: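 RNA at 0.4 nM titrated with peptide 0.001–100 µM for 4 h at rt, filtered through nitrocellulose, washed twice, imaged by phosphorimaging. Kd from four-parameter logistic fit of densitometry; triplicate, SD reported.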

[2] = test system: Human immunodeficiency virus 1; experiment: Antiviral activity against HIV-1 NL4-3 infected monkey 5BD.1 cells assessed as reduction in p24 production at 10 uM measured over 24 hrs by p24 ELISA; type: functional
[3] = test system: Human immunodeficiency virus 1; experiment: Antiviral activity against HIV-1 NL4-3 infected in human U87 cells expressing CD4.CXCR4 assessed as inhibition of p24 production at 10 uM measured after 4 days by p24 ELISA; type: functional, organism-based
[4] = test system: Human immunodeficiency virus 1; experiment: Antiviral activity against HIV-1 NL4-3 infected in human U87 cells expressing CD4.CXCR4 assessed as inhibition of p24 production at 100 uM measured after 4 days by p24 ELISA; type: functional, organism-based
[5] = test system: Human immunodeficiency virus 1; experiment: Antiviral activity against HIV-1 NL4-3 infected in human U87 cells expressing CD4.CXCR4 assessed as inhibition of p24 production measured after 4 days by p24 ELISA; type: functional, organism-based
[6] = test system: Rev responsive element (RRE) RNA; experiment: Binding affinity to HIV-1 RRE 2B RNA assessed as protection against RNase T1-mediated RRE 2B cleavage at G10 and G11 preincubated for 4 hrs followed by addition of RNase T1 at 20 uM measured after 1 hr by nuclease protection assay; type: nucleic-acid assay; details: Human immunodeficiency virus 1
How it was run: (§1)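 5'-32P-labeled RRE IIB (10 nM) mixed with unlabeled RRE IIB (200 nM), heated to 95 °C for 3 min and snap-cooled. Incubated with peptide (up to 20 µM) on ice for 4 h in 10 mM Tris pH 7, 100 mM KCl, 10 mM MgCl2. Digested on ice with RNase V1 (0.002 U, 10 min), RNase T1 (1 U, 1 h) or RNase A (20 ng, 1 h). Stopped with inactivation/precipitation buffer, run on 12% urea PAGE, read by autoradiography against an alkaline hydrolysis ladder.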

[7] = test system: Rev responsive element (RRE) RNA; experiment: Binding affinity to HIV-1 RRE 2B RNA assessed as protection against RNase A-mediated RRE 2B cleavage at U9 and G34 preincubated for 4 hrs followed by addition of RNase A at 20 uM measured after 1 hr by nuclease protection assay; type: nucleic-acid assay; details: Human immunodeficiency virus 1; how it was run: as §1
[8] = Binding affinity to HIV-1 TAR RNA; set-up: species or system Human immunodeficiency virus 1
HeLa = experiment: Cytotoxicity in human HeLa cells assessed as cell viability at 100 nM to 10 uM measured over 24 hrs by MTT assay; type: cell-based; details: 0.1 µM
[9] = Toxicity against human U87 cells expressing CD4.CXCR4 assessed as cell viability at 10 uM measured after 24 hrs by MTT assay; type: cell-based, U-87MG ATCC; details: read-out: Activity
[10] = test system: Rev responsive element (RRE) RNA; experiment: Binding affinity to HIV-1 RRE 2B RNA assessed as protection against RNase V1-mediated RRE 2B cleavage at G17 and C18 preincubated for 4 hrs followed by addition of RNase V1 measured after 10 mins by nuclease protection assay; type: nucleic-acid assay; details: Human immunodeficiency virus 1; how it was run: as §1
[11] = molecular target: Rev responsive element (RRE) RNA; experiment: Binding affinity to HIV-1 RRE 2B RNA in presence of 1000-fold excess tRNA; type: nucleic-acid assay, Human immunodeficiency virus 1
[12] = test system: Rev responsive element (RRE) RNA; experiment: Selectivity ratio of Kd for HIV-1 RRE 2B RNA to Kd for HIV-1 RRE 2B RNA in presence of 1000-fold excess tRNA; type: nucleic-acid assay; details: Human immunodeficiency virus 1
[13] = molecular target: Rev responsive element (RRE) RNA; experiment: Binding affinity to HIV-1 RRE 2B RNA measured after 4 hrs by EMSA; type: nucleic-acid assay, Human immunodeficiency virus 1
[14] = test system: Rev responsive element (RRE) RNA; experiment: Binding affinity to HIV-1 RRE 2B RNA assessed as protection against RNase A-mediated RRE 2B cleavage at C33 of loop B preincubated for 4 hrs followed by addition of RNase A at 20 uM measured after 1 hr by nuclease protection assay; type: nucleic-acid assay; details: Human immunodeficiency virus 1; how it was run: as §1
[15] = test system: Rev responsive element (RRE) RNA; experiment: Binding affinity to HIV-1 RRE 2B RNA assessed as protection against RNase T1-mediated RRE 2B cleavage preincubated for 4 hrs followed by addition of RNase T1 measured up to 20 uM after 1 hr by nuclease protection assay; type: nucleic-acid assay; details: Human immunodeficiency virus 1; how it was run: as §1
[16] = test system: Rev responsive element (RRE) RNA; experiment: Binding affinity to HIV-1 RRE 2B RNA assessed as protection against RNase A-mediated RRE 2B cleavage at C21 and U24 preincubated for 4 hrs followed by addition of RNase A measured up to 20 uM after 1 hr by nuclease protection assay; type: nucleic-acid assay; details: Human immunodeficiency virus 1; how it was run: as §1

| Compound | Kd [1] | inhibition [2] | inhibition [3] | further results |
| --- | --- | --- | --- | --- |
| N[C@@H](Cc1ccc(B(O)O)cc1)C(=O)N[C@@H](Cc1ccc(O)cc1)C(=O)N[C@@H](Cc1ccc(B(O)O)cc1)C(=O)NCCCC[C@H](NC(=O)[C@H](Cc1ccc(B(O)O)cc1)NC(=O)[C@H](Cc1ccc(O)cc1)NC(=O)[C@@H](N)Cc1ccc(B(O)O)cc1)C(=O)O | > 100 µM | – | – | – |
| CCc1c(C)nc2sc(C(N)=O)c(N)c2c1C | – | Active | – | – |
| Cc1cn([C@H]2C[C@H](N=[N+]=[N-])[C@@H](CO)O2)c(=O)[nH]c1=O | – | – | Active | inhibition [4]: Active |
| Nc1ccn([C@@H]2CS[C@H](CO)O2)c(=O)n1 | – | – | Active | inhibition [4]: Active |
| NCCCC[C@H](NC(=O)[C@H](CCCCN)NC(=O)[C@H](CCCCNC(=O)c1ccc(B(O)O)cc1)NC(=O)[C@H](CCCCNC(=O)[C@H](Cc1ccc(B(O)O)cc1)NC(=O)[C@H](CCCCN)NC(=O)[C@@H](N)CCCCNC(=O)c1ccc(B(O)O)cc1)NC(=O)[C@H](Cc1ccc(B(O)O)cc1)NC(=O)[C@H](CCCCN)NC(=O)[C@@H](N)CCCCNC(=O)c1ccc(B(O)O)cc1)C(=O)N[C@@H](Cc1ccc(O)cc1)C(=O)O (H-K(Benzoyl(4-B(OH)2))K[Phe(4-B(OH)2)]K(X4)K(Benzoyl(4-B(OH)2))KKY-OH) | 3.3 µM | Active | inactive | – |
| NCCCC[C@H](NC(=O)[C@H](Cc1ccc(O)cc1)NC(=O)[C@@H](N)CCCCNC(=O)c1ccc(B(O)O)cc1)C(=O)NCCCC[C@H](NC(=O)[C@H](CCCCN)NC(=O)[C@H](Cc1ccc(O)cc1)NC(=O)[C@@H](N)CCCCNC(=O)c1ccc(B(O)O)cc1)C(=O)N[C@@H](Cc1cnc[nH]1)C(=O)N[C@@H](CCCCN)C(=O)N[C@@H](CCCCN)C(=O)N[C@@H](Cc1ccc(O)cc1)C(=O)O (H-K(Benzoyl(4-B(OH)2))YKK([Lys-Tyr-εLys-Benzoyl(4-B(OH)2)])HKKY-OH) | 86.5 µM | Active | inactive | – |
| NCCCC[C@H](NC(=O)[C@H](CCCCN)NC(=O)[C@H](CCCCNC(=O)[C@H](Cc1ccccc1)NC(=O)[C@H](CCCCNC(=O)c1ccc(B(O)O)cc1)NC(=O)[C@@H](N)CCCCN)NC(=O)[C@H](Cc1ccccc1)NC(=O)[C@H](CCCCNC(=O)c1ccc(B(O)O)cc1)NC(=O)[C@@H](N)CCCCN)C(=O)N[C@@H](Cc1c[nH]c2ccccc12)C(=O)N[C@@H](Cc1ccc(O)cc1)C(=O)O (H-KK(Benzoyl(4-B(OH)2))FK([Phe-X3])KKWY-OH) | 27.2 µM | Active | inactive | – |
| CC(C)C[C@H](NC(=O)[C@H](CCCCN)NC(=O)[C@H](CCCCNC(=O)[C@H](CCCCN)NC(=O)[C@H](CCCCNC(=O)c1ccc(B(O)O)cc1)NC(=O)[C@@H](N)CCCCN)NC(=O)[C@H](CCCCN)NC(=O)[C@H](CCCCNC(=O)c1ccc(B(O)O)cc1)NC(=O)[C@@H](N)CCCCN)C(=O)N[C@@H](CCCCN)C(=O)N[C@@H](Cc1ccc(O)cc1)C(=O)O (H-KK(Benzoyl(4-B(OH)2))KK([Lys-X3])KLKY-OH) | 58.4 µM | Active | inactive | – |
| C[C@@H](O)[C@H](NC(=O)[C@H](Cc1ccc(B(O)O)cc1)NC(=O)[C@H](CCCCNC(=O)[C@H](CCCCNC(=O)c1ccc(B(O)O)cc1)NC(=O)[C@H](CCCCN)NC(=O)[C@@H](N)CCCCN)NC(=O)[C@H](CCCCNC(=O)c1ccc(B(O)O)cc1)NC(=O)[C@H](CCCCN)NC(=O)[C@@H](N)CCCCN)C(=O)N[C@@H](CO)C(=O)N[C@@H](Cc1ccc(O)cc1)C(=O)O (H-KKK(Benzoyl(4-B(OH)2))K(X2)[Phe(4-B(OH)2)]TSY-OH) | 26.8 µM | Active | inactive | – |
| NCCCC[C@H](NC(=O)[C@H](CCCCN)NC(=O)[C@@H](N)Cc1c[nH]c2ccccc12)C(=O)NCCCC[C@H](NC(=O)[C@H](CCCCN)NC(=O)[C@H](CCCCN)NC(=O)[C@@H](N)Cc1c[nH]c2ccccc12)C(=O)N[C@@H](CCCCNC(=O)c1ccc(B(O)O)cc1)C(=O)N[C@@H](Cc1ccc(O)cc1)C(=O)N[C@@H](Cc1c[nH]c2ccccc12)C(=O)N[C@@H](Cc1ccc(O)cc1)C(=O)O (H-WKKK([Lys-Lys-Trp])K(Benzoyl(4-B(OH)2))YWY-OH) | 1.4 µM | Active | inactive | – |
| C[C@@H](O)[C@H](NC(=O)[C@@H]1CCCN1C(=O)[C@H](CCCCNC(=O)[C@H](CCCCN)NC(=O)[C@H](Cc1ccc(O)cc1)NC(=O)[C@@H](N)Cc1c[nH]c2ccccc12)NC(=O)[C@H](CCCCN)NC(=O)[C@H](Cc1ccc(O)cc1)NC(=O)[C@@H](N)Cc1c[nH]c2ccccc12)C(=O)N[C@@H](Cc1c[nH]c2ccccc12)C(=O)N[C@@H](Cc1ccc(O)cc1)C(=O)O (H-WYKK([Lys-Tyr-Trp])PTWY-OH) | 28.5 µM | Active | inactive | – |
| NCCCC[C@H](NC(=O)[C@H](CC(N)=O)NC(=O)[C@H](CCCCNC(=O)[C@H](Cc1ccc(B(O)O)cc1)NC(=O)[C@H](Cc1ccc(O)cc1)NC(=O)[C@@H](N)Cc1ccc(B(O)O)cc1)NC(=O)[C@H](Cc1ccc(B(O)O)cc1)NC(=O)[C@H](Cc1ccc(O)cc1)NC(=O)[C@@H](N)Cc1ccc(B(O)O)cc1)C(=O)N[C@@H](CO)C(=O)N[C@@H](Cc1ccc(O)cc1)C(=O)O (H-[Phe(4-B(OH)2)]Y[Phe(4-B(OH)2)]K(X1)NKSY-OH) | 8.7 µM | – | Active | inhibition at 10 µM ([2]; Human immunodeficiency virus 1, NL4-3, in Primates): 70%; inhibition [5]: Dose-dependent effect; IC50 ([5]; Human immunodeficiency virus 1, NL4-3, U-87 MG, 96 h): 5 µM; Activity [6]: inactive; inhibition [4]: Active; Activity [7]: inactive; Kd [8]: 5.2 µM; Activity (HeLa): Non-Toxic; viability at 24 h, 10 µM [9]: > 80%; Activity [10]: Dose-dependent effect; Kd [11]: 26.4 µM; Selectivity ratio [12]: 3; Kd [13]: 4.6 µM; Activity [14]: inactive; Activity [15]: inactive; Activity [16]: Active |
| NCCCC[C@H](NC(=O)[C@H](CC(N)=O)NC(=O)[C@H](CCCCN)NC(=O)[C@H](Cc1ccc(B(O)O)cc1)NC(=O)[C@H](Cc1ccc(O)cc1)NC(=O)[C@@H](N)Cc1ccc(B(O)O)cc1)C(=O)N[C@@H](CO)C(=O)N[C@@H](Cc1ccc(O)cc1)C(=O)O (H-[Phe(4-B(OH)2)]Y[Phe(4-B(OH)2)]KNKSY-OH) | 17.7 µM | – | – | – |
| NCCCC[C@H](NC(=O)[C@H](CC(N)=O)NC(=O)[C@H](Cc1ccc(B(O)O)cc1)NC(=O)[C@H](Cc1ccc(O)cc1)NC(=O)[C@H](Cc1ccc(B(O)O)cc1)NC(=O)[C@H](Cc1ccc(B(O)O)cc1)NC(=O)[C@H](Cc1ccc(O)cc1)NC(=O)[C@@H](N)Cc1ccc(B(O)O)cc1)C(=O)N[C@@H](CO)C(=O)N[C@@H](Cc1ccc(O)cc1)C(=O)O (H-[Phe(4-B(OH)2)]Y[Phe(4-B(OH)2)][Phe(4-B(OH)2)]Y[Phe(4-B(OH)2)]NKSY-OH) | 27.2 µM | – | – | – |
